Experimental data taken from ChEMBL document CHEMBL1123282, “Antiinflammatory activity of substituted 6-hydroxypyrimido[2,1-f]purine-2,4,8(1H,3H,9H)-triones. Atypical nonsteroidal antiinflammatory agents” (J Med Chem, 1986).
Blank lines part the entries; values can stand above or below the compound they belong to.

Assays:
Rattus norvegicus [1] = experiment: Compound was tested in vivo for antiinflammatory activity against chronic adjuvant arthritic rat by therapeutic percentage inhibition 2 degree paw after peroral administration of 10 mg/kg of dose; format: functional; details: route oral
[2] = Plasma level data at a dose of 36 mg/kg, iv after 0.25 hr; format: ADME, organism-based; parameters: dose 36 mg/kg, route intravenous; details: read-out: Plasma level
How it was run: (§1)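 Male Lewis rats get a single iv or oral dose of the sodium salt, suspended in 0.4% (w/v) methyl cellulose. Plasma drug levels are measured by HPLC at the timed points and given as mean ± SD, n = 3.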

Rattus norvegicus [3] = experiment: Compound was tested in vivo against chronic adjuvant arthritic rat by therapeutic inhibition 2 degree paw. Relative potency with respect to (8-Benzyl-5-hydroxy-1,3-dimethyl-6-propyl-1H,8H-1,3,4b,8,9-pentaaza-fluorene-2,4,7-trione); format: functional
[4] = Plasma level data at a dose of 36 mg/kg, po after 1 hr; format: ADME, organism-based; parameters: dose 36 mg/kg, route oral; details: read-out: Plasma level; how it was run: as §1
Rattus norvegicus [5] = experiment: Compound was tested in vivo for antiinflammatory activity against chronic adjuvant arthritic rat by therapeutic percentage inhibition 2 degree paw after peroral administration of 3.3 mg/kg of dose; format: functional; details: route oral
[6] = Plasma level data at a dose of 36 mg/kg, iv after 2 hr; format: ADME, organism-based; parameters: dose 36 mg/kg, route intravenous; details: read-out: Plasma level; how it was run: as §1
[7] = Plasma level data at a dose of 36 mg/kg, iv after 6 hr; format: ADME, organism-based; parameters: dose 36 mg/kg, route intravenous; details: read-out: Plasma level; how it was run: as §1
Rattus norvegicus [8] = experiment: C(compound) was tested for intestinal Ulcerogenic effect in rats at a dose of 30 mg/kg; format: functional
How it was run: (§2)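 Normal fed rats were gavaged once daily for three consecutive days at 10–300 mg/kg and killed 24 h after the last dose. Intestines were examined for ulcers, recording incidence per group of 8 and a lesion score (±SE).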

Rattus norvegicus [9] = experiment: Compound was tested for intestinal Ulcerogenic effect in rats at a dose of 300 mg/kg; format: functional; how it was run: as §2
Rattus norvegicus [10] = experiment: Compound was tested in vivo for antiinflammatory activity against chronic adjuvant arthritic rat by therapeutic percentage inhibition 1 degree paw after peroral administration of 10 mg/kg of dose; format: functional; details: route oral
Rattus norvegicus [11] = experiment: Compound was tested for intestinal Ulcerogenic effect in rats, activity expressed as lesion score at a dose of 300 mg/kg; format: functional; how it was run: as §2
[12] = Plasma level data at a dose of 36 mg/kg, po after 4 hr; format: ADME, organism-based; parameters: dose 36 mg/kg, route oral; details: read-out: Plasma level
How it was run: (§3)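 Male Lewis rats given a single po dose of the sodium salt suspended in 0.4% (w/v) methyl cellulose. Plasma drug levels measured by HPLC at set times up to 12 h; values are mean ± SD, n = 3.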

[13] = Plasma level data at a dose of 36 mg/kg, po after 2 hr; format: ADME, organism-based; parameters: dose 36 mg/kg, route oral; details: read-out: Plasma level; how it was run: as §3
[14] = Plasma level data at a dose of 36 mg/kg, po after 12 hr; format: ADME, organism-based; parameters: dose 36 mg/kg, route oral; details: read-out: Plasma level; how it was run: as §3
[15] = Plasma level data at a dose of 36 mg/kg, po after 0.25 hr; format: ADME, organism-based; parameters: dose 36 mg/kg, route oral; details: read-out: Plasma level; how it was run: as §1
[16] = Plasma level data at a dose of 36 mg/kg, iv after 0.5 hr; format: ADME, organism-based; parameters: dose 36 mg/kg, route intravenous; details: read-out: Plasma level; how it was run: as §1
[17] = Plasma level data at a dose of 36 mg/kg, po after 0.5 hr; format: ADME, organism-based; parameters: dose 36 mg/kg, route oral; details: read-out: Plasma level; how it was run: as §1
Rattus norvegicus [18] = experiment: Compound was tested in vivo for antiinflammatory activity against chronic adjuvant arthritic rat by therapeutic percentage inhibition 1 degree paw after peroral administration of 3.3 mg/kg of dose; format: functional; details: route oral
Rattus norvegicus [19] = experiment: Compound was tested for intestinal ulcerogenic effect in rats, activity expressed as ulcer incidence at a dose of 30 mg/kg; format: functional; how it was run: as §2
Rattus norvegicus [20] = experiment: Compound was tested for gastric ulcerogenic effect in rats, activity expressed as lesion length at a dose of 10 mg/kg
Rattus norvegicus [21] = experiment: Compound was tested in vivo for antiinflammatory activity against chronic adjuvant arthritic rat by therapeutic inhibition 1 degree paw after peroral administration of 18 mg/kg of dose; format: functional; details: route oral
Rattus norvegicus [22] = experiment: Compound was tested for gastric ulcerogenic effect in rats, activity expressed as lesion length at a dose of 100 mg/kg
Rattus norvegicus [23] = experiment: Compound was tested for intestinal ulcerogenic effect in rats, activity expressed as ulcer incidence at a dose of 300 mg/kg; format: functional; how it was run: as §2
Rattus norvegicus [24] = experiment: Compound was tested for intestinal ulcerogenic effect in rats at a dose of 300 mg/kg; format: functional; how it was run: as §2
Rattus norvegicus [25] = experiment: Compound was tested for intestinal ulcerogenic effect in rats, activity expressed as ulcer incidence at a dose of 100 mg/kg; format: functional; how it was run: as §2
Rattus norvegicus [26] = experiment: Compound was tested for intestinal ulcerogenic effect in rats, activity expressed as lesion score at a dose of 300 mg/kg; format: functional; how it was run: as §2
Rattus norvegicus [27] = experiment: Compound was tested in vivo against chronic adjuvant arthritic rat by prophylactic inhibition 1 degree paw. Relative potency with respect to (8-Benzyl-5-hydroxy-1,3-dimethyl-6-propyl-1H,8H-1,3,4b,8,9-pentaaza-fluorene-2,4,7-trione); format: functional
Rattus norvegicus [28] = experiment: Compound was tested for gastric ulcerogenic effect in rats, activity expressed as lesion length at a dose of 300 mg/kg
Rattus norvegicus [29] = experiment: Compound was tested for intestinal ulcerogenic effect in rats, activity expressed as lesion score at a dose of 10 mg/kg; format: functional; how it was run: as §2
Rattus norvegicus [30] = experiment: Compound was tested for intestinal ulcerogenic effect in rats at a dose of 100 mg/kg; format: functional; how it was run: as §2
Rattus norvegicus [31] = experiment: Compound was tested for intestinal ulcerogenic effect in rats, activity expressed as ulcer incidence at a dose of 10 mg/kg; format: functional; how it was run: as §2
Rattus norvegicus [32] = experiment: Compound was tested for intestinal ulcerogenic effect in rats, activity expressed as lesion score at a dose of 100 mg/kg; format: functional; how it was run: as §2
[33] = Plasma level data at a dose of 20 mg/kg, iv after 6 hr; format: ADME, organism-based; parameters: dose 20 mg/kg, route intravenous; details: read-out: Plasma level; how it was run: as §1
[34] = Plasma level data at a dose of 20 mg/kg, iv after 0.25 hr; format: ADME, organism-based; parameters: dose 20 mg/kg, route intravenous; details: read-out: Plasma level; how it was run: as §1
[35] = Plasma level data at a dose of 20mg/kg, po after 6 hr; format: ADME, organism-based; details: read-out: Plasma level; how it was run: as §1
[36] = Plasma level data at a dose of 20 mg/kg, iv after 1 hr; format: ADME, organism-based; parameters: dose 20 mg/kg, route intravenous; details: read-out: Plasma level; how it was run: as §1
[37] = Plasma level data at a dose of 20 mg/kg, iv after 2 hr; format: ADME, organism-based; parameters: dose 20 mg/kg, route intravenous; details: read-out: Plasma level; how it was run: as §1
[38] = Plasma level data at a dose of 20 mg/kg, po after 0.25 hr; format: ADME, organism-based; parameters: dose 20 mg/kg, route oral; details: read-out: Plasma level; how it was run: as §1
[39] = Plasma level data at a dose of 20 mg/kg, po after 1 hr; format: ADME, organism-based; parameters: dose 20 mg/kg, route oral; details: read-out: Plasma level; how it was run: as §1
Rattus norvegicus [40] = experiment: Compound was tested in vivo for antiinflammatory activity against chronic adjuvant arthritic rat by therapeutic inhibition 2 degree paw after peroral administration of 1 mg/kg of dose; format: functional; details: route oral
[41] = Plasma level data at a dose of 20 mg/kg, po after 12 hr; format: ADME, organism-based; parameters: dose 20 mg/kg, route oral; details: read-out: Plasma level; how it was run: as §1
[42] = Plasma level data at a dose of 20 mg/kg, iv after 0.5 hr; format: ADME, organism-based; parameters: dose 20 mg/kg, route intravenous; details: read-out: Plasma level; how it was run: as §1
Rattus norvegicus [43] = experiment: Compound was tested in vivo for antiinflammatory activity against chronic adjuvant arthritic rat by therapeutic inhibition 1 degree paw after peroral administration of 1 mg/kg of dose; format: functional; details: route oral
Rattus norvegicus [44] = species: Rattus norvegicus; experiment: Delayed Type hypersensitivity (DTH) is measured by increase in ear thickness 24 hours after antigen injection into pinna; format: functional
Rattus norvegicus [45] = experiment: compound was tested for antiinflammatory activity against collagen II arthritis in rats, activity% inhibition in injected paw edema; format: functional
How it was run: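 Arthritis induced in rats by injection of bovine articular cartilage type II collagen (dissolved in 0.01 M AcOH, dialysed against saline) mixed 1:1 with incomplete Freund's adjuvant. Paw inflammation checked weekly for 7 weeks. Inhibition = [Δpaw vol(collagen) − Δpaw vol(collagen + drug)]/[Δpaw vol(collagen) − Δpaw vol(ICFA control)] × 100. Bone damage scored by lateral-projection radiography; p ≤ 0.05 by Student's t-test.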

- concentration at 0.25 h [2]: 140000 ng/mL
- concentration at 1 h [4]: 23100 ng/mL
- concentration at 2 h [6]: 128000 ng/mL
- concentration at 6 h [7]: 78300 ng/mL
- concentration at 4 h [12]: 41800 ng/mL
- concentration at 2 h [13]: 66100 ng/mL
- concentration at 12 h [14]: 35900 ng/mL
- concentration at 0.25 h [15]: 20000 ng/mL
- concentration at 0.5 h [16]: 107000 ng/mL
- concentration at 0.5 h [17]: 45100 ng/mL
Compound: CCCc1c(O)n(Cc2ccc(F)cc2)c2nc3c(c(=O)n(C)c(=O)n3C)n2c1=O
- inhibition in vivo at 10 mg/kg (Rattus norvegicus [1]): 38%
- Relative potency (Rattus norvegicus [3]): 0.9
- inhibition in vivo at 3.3 mg/kg (Rattus norvegicus [5]): 30%
- Ulcer incidence (Rattus norvegicus [8]): 0 number/group
- Ulcer incidence (Rattus norvegicus [9]): 0 number/group
- inhibition in vivo at 10 mg/kg (Rattus norvegicus [10]): 27%
- Lesion score (Rattus norvegicus [11]): 0 mm rat-1
- inhibition in vivo at 3.3 mg/kg (Rattus norvegicus [18]): 7%

Compound: CC(C)=CCc1c(O)n(Cc2ccc(F)cc2)c2nc3c(c(=O)n(C)c(=O)n3C)n2c1=O
- Ulcer incidence (Rattus norvegicus [19]): 0 number/group
- Length (Rattus norvegicus [20]): 0 mm rat-1
- inhibition in vivo at 18 mg/kg (Rattus norvegicus [21]): 39%
- Length (Rattus norvegicus [22]): 0.1 mm rat-1
- Ulcer incidence (Rattus norvegicus [23]): 2 number/group
- Ulcer incidence (Rattus norvegicus [24]): 2 number/group
- Ulcer incidence (Rattus norvegicus [25]): 0 number/group
- Lesion length (Rattus norvegicus [26]): 0.2 mm rat-1
- Relative potency (Rattus norvegicus [27]): 1.1
- Length (Rattus norvegicus [28]): 3 mm rat-1
- Lesion length (Rattus norvegicus [29]): 0 mm rat-1
- Ulcer incidence (Rattus norvegicus [30]): 0 number/group
- Ulcer incidence (Rattus norvegicus [31]): 0 number/group
- Lesion length (Rattus norvegicus [32]): 0 mm rat-1

- concentration at 6 h [33]: 35100 ng/mL
- concentration at 0.25 h [34]: 95100 ng/mL
- concentration at 6 h [35]: 37000 ng/mL
- concentration at 1 h [36]: 74700 ng/mL
- concentration at 2 h [37]: 53800 ng/mL
- concentration at 0.25 h [38]: 2400 ng/mL
- concentration at 1 h [39]: 17300 ng/mL
- concentration at 12 h [41]: 26700 ng/mL
- concentration at 0.5 h [42]: 78600 ng/mL
Compound: CC(C)=CCc1c(O)n(Cc2ccccc2)c2nc3c(c(=O)n(C)c(=O)n3C)n2c1=O
- inhibition in vivo at 1 mg/kg (Rattus norvegicus [40]): 37%
- inhibition in vivo at 1 mg/kg (Rattus norvegicus [43]): 0%
- DTH (Rattus norvegicus [44]): 0.0582 mm
- Inhibition (Rattus norvegicus [45]): 0%
